Assay results from ChEMBL document CHEMBL4808187, “Antiarrhythmic Hit to Lead Refinement in a Dish Using Patient-Derived iPSC Cardiomyocytes” (J Med Chem, 2021).
Activity calls are given as the source filed them. No cut-off for these calls is given here.

Key:
[1] = Antiarrhythmic activity in hiPSC-CMs assessed as dose for induction of early after depolarizations; conditions: human, ipsc-cm
[2] = Inhibition of sodium channel (unknown origin) expressed in HEK cells assessed as reduction in late inward sodium current by automated patch clamp method; format: cell-based; conditions: Homo sapiens, HEK293
[3] = organism: Homo sapiens; assay: Selectivity index, ratio of IC50 for potassium channel (unknown origin) expressed in CHO cells assessed as reduction in potassium current to IC50 for sodium channel (unknown origin) expressed in HEK cells assessed as reduction in late inward sodium current
[4] = Antiarrhythmic activity in hiPSC-CMs assessed as fold prolongation of action potential relative to control; conditions: human, ipsc-cm
[5] = (§1) Antiarrhythmic activity in patient-derived hiPSC-CMs carrying LQT3 mutation assessed as fold shortening of action potential duration relative to control; format: functional, Homo sapiens, iPSC-CM
[6] = (§2) Antiarrhythmic activity in patient-derived hiPSC-CMs carrying LQT3 mutation assessed as cessation dose for cell beating; format: functional, Homo sapiens, iPSC-CM
[7] = Inhibition of sodium channel (unknown origin) expressed in HEK cells assessed as reduction in peak sodium current by automated patch clamp method; format: cell-based; conditions: Homo sapiens, HEK293
[8] = Antiarrhythmic activity in patient-derived hiPSC-CMs carrying LQT3 mutation assessed as shortening of action potential duration; format: functional, Homo sapiens; conditions: ipsc-cm
[9] = Antiarrhythmic activity in hiPSC-CMs assessed as cessation dose of cell beating; conditions: human, ipsc-cm
[10] = Inhibition of potassium channel (unknown origin) expressed in CHO cells assessed as reduction in potassium current by automated patch clamp method; format: cell-based
[11] = (§3) Antiarrhythmic activity in patient-derived hiPSC-CMs carrying LQT3 mutation assessed as shortening dose of action potential; format: functional, Homo sapiens, iPSC-CM
[12] = Metabolic stability in human liver S9 fraction assessed as compound remaining at 50 uM after 1 hr by HPLC method; format: ADME, subcellular; conditions: read-out: Stabilty
Method in brief: (§4)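 Human liver microsomes (0.4–0.5 mg protein) or S-9 (1 mg) with 50 μM compound in 50 mM potassium phosphate pH 7.4 plus NADPH-generating system, 37 °C shaking for 0, 7, 15, 30, 60 min; stopped with cold acetonitrile; HPLC C18, isocratic water/acetonitrile with 0.05% TFA, UV 275.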

[13] = Metabolic stability in human liver microsomes assessed as half life at 50 uM measured upto 60 mins by HPLC method; format: ADME, Microsome; method in brief: as §4
[14] = Antiarrhythmic activity in hiPSC-CMs assessed as prolongation of action potential; set-up: species or system Homo sapiens, iPSC-CM
[15] = Potency index, ratio of mexiletine EC50 to test compound EC50 for antiarrhythmic activity in hiPSC-CMs expressing LQT3 mutation assessed as shortening of action potential duration; format: functional, Homo sapiens, iPSC-CM
[16] = test system: iPSC-CM; assay: as §1; format: functional; conditions: Homo sapiens
[17] = test system: iPSC-CM; assay: as §3; format: functional; conditions: Homo sapiens
[18] = test system: iPSC-CM; assay: as §2; format: functional; conditions: Homo sapiens
[19] = Metabolic stability in human liver microsomes assessed as compound remaining at 50 uM after 1 hr by HPLC method; format: ADME, Microsome; conditions: read-out: Stabilty; method in brief: as §4
[20] = molecular target: Cytochrome P450 2D6 (Homo sapiens, UniProt P10635); assay: Drug metabolism assessed as human CYP2D6-mediated metabolism per ug protein; format: ADME; conditions: recombinant enzyme
[21] = molecular target: Cytochrome P450 3A4 (Homo sapiens, UniProt P08684); assay: Drug metabolism assessed as human CYP3A4-mediated metabolism per ug protein; format: ADME; conditions: recombinant enzyme
[22] = Chemical stability in pH 7.4 phosphate buffer assessed as half life at 100 uM by RP-HPLC analysis; format: physicochemical
[23] = molecular target: Cytochrome P450 3A5 (Homo sapiens, UniProt P20815); assay: Drug metabolism assessed as human CYP3A5-mediated metabolism per ug protein; format: ADME; conditions: recombinant enzyme
[24] = Chemical stability in pH 3 phosphate buffer assessed as half life at 100 uM by RP-HPLC analysis; format: physicochemical
[25] = Homo sapiens, iPSC-CM, read-out: EC50

Sequence of Cytochrome P450 3A5 (P20815 whole entry): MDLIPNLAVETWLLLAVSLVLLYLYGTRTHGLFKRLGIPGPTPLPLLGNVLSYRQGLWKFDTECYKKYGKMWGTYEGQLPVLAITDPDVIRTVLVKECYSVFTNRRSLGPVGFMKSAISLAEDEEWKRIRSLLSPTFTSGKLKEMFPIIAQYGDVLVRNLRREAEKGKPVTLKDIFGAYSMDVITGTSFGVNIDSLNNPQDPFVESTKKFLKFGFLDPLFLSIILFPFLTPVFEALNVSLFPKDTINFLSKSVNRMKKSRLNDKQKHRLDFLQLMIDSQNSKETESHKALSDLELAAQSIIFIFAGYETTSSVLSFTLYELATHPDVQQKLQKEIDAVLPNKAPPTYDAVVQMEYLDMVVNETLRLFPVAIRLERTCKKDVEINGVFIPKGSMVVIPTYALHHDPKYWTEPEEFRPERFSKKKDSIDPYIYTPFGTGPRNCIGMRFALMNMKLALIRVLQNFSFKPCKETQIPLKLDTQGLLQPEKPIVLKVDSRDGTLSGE
Sequence of Cytochrome P450 3A4 (P08684 whole entry): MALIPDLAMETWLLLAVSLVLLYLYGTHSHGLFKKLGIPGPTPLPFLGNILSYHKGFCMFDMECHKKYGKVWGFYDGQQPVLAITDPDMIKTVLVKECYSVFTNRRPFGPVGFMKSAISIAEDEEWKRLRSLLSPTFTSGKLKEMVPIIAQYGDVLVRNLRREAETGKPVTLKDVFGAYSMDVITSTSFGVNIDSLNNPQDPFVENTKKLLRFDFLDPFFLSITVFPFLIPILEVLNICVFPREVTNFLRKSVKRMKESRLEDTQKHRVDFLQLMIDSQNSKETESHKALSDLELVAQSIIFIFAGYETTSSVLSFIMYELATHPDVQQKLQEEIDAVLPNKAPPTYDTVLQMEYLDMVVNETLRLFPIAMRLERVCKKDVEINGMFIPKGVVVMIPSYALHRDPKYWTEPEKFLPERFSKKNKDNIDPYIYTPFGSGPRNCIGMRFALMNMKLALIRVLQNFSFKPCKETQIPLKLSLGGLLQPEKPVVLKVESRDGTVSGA
Sequence of Cytochrome P450 2D6 (P10635 whole entry): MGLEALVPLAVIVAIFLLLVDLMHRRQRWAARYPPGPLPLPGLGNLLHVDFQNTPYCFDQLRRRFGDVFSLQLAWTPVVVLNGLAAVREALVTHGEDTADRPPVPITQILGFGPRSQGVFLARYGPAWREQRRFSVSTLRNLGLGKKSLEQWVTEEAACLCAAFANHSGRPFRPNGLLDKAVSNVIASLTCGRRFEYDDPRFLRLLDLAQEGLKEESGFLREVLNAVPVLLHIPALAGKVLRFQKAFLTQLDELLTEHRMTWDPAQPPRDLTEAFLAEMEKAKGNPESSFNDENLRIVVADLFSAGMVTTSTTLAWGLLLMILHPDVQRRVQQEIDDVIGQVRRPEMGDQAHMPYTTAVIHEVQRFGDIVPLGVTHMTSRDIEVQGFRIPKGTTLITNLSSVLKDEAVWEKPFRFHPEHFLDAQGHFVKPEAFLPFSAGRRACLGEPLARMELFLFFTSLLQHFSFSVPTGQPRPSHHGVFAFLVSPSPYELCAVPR

IC50 [2] | IC50 [7] | IC50 [10] | SMILES | Activity [1] | Ratio IC50 [3] | fold change (FC) [5] | Activity [6] | EC50 ([8]; read-out: EC50) | Activity [9] | Activity [11] | EC50 ([14]; ipsc-cm) | EC50 [8] | Activity [17] | further results
10 µM | 76.8 µM | 45.8 µM | Cc1cc(C)cc(OCC(N)C2CC2)c1.Cl (centres undefined) | 66 µM | 4.6 | 1.15 | 200 µM | 2.06 µM | 200 µM | 22 µM |  |  |  | fold change (FC) [4]: 2.12
7.4 µM | 130 µM | 30.1 µM | Cc1cccc(C)c1OCC(N)C1CC1.Cl (centres undefined) | 66 µM | 4.1 | 1.162 | 200 µM | 0.8 µM | Not Active | 22 µM |  |  |  | EC50 [14, 25]: 8 µM; fold change (FC) [4]: 2.805
 | 129 µM | 84 µM | Cc1cccc(C)c1OC[C@@H](C)N [(R)-MEXILETINE] | 200 µM |  |  |  | 0.96 µM | Not Active | 7.4 µM |  |  |  | remaining at 1 h, 50 µM [12]: > 95%; Activity [18]: inactive; remaining at 1 h, 50 µM [19]: > 95%
1.02 µM | 45.1 µM | 16.8 µM | Cl.OCCNC(COc1cc(C(F)(F)F)cc(C(F)(F)F)c1)c1ccccc1 (centres undefined) | Not Active | 16.5 | 1.5 | 22 µM |  | 66 µM | 7.4 µM |  | Not Active |  | Activity [4]: Not Active
17.3 µM | 154 µM | 49.3 µM | Cc1cc(C)cc(OCC(C)N)c1.Cl (centres undefined) | Not Active | 2.84 | 1.232 | 200 µM | 4.5 µM | Not Active | 66 µM |  |  |  | EC50 [14, 25]: 7.7 µM
0.2 µM | 20.1 µM | 6.2 µM | Cc1cc(C)cc(OCC(N)c2ccccc2)c1.Cl (racemic) | Not Active | 31 | 1.279 | 66 µM | < 0.8 µM | 66 µM | 7.4 µM | Not Active |  |  | Drug metabolism [20]: 6.9 pmol/min; Drug metabolism [21]: Metabolite_Notdetected; half-life at 100 µM [22]: > 30 days; Drug metabolism [23]: Metabolite_Notdetected
0.753 µM | 38 µM | 5.1 µM | COCCNC(COc1cc(C)cc(C)c1)c1ccccc1.Cl (centres undefined) | Not Active | 6.8 |  | 200 µM |  | 200 µM |  |  | Not Active | inactive | Activity [4]: Not Active; fold change (FC) [16]: inactive
 | 128 µM | 54.3 µM | Cc1cccc(C)c1OC[C@H](C)N [(S)-MEXILETINE] | 200 µM |  |  |  | 0.8 µM | Not Active | 22 µM |  |  |  | remaining at 1 h, 50 µM [12]: > 95%; Activity [18]: inactive; remaining at 1 h, 50 µM [19]: > 95%

Second part, the compound before the results:

SMILES | IC50 [2] | IC50 [7] | IC50 [10] | Activity [1] | Ratio IC50 [3] | fold change (FC) [5] | Activity [6] | EC50 ([8]; read-out: EC50) | Activity [9] | Activity [11] | EC50 ([14]; ipsc-cm) | EC50 [8] | Activity [17] | further results
Cc1ccccc1OC[C@@H](N)c1ccccc1.Cl |  |  |  |  |  |  |  |  |  |  |  |  |  | remaining at 1 h, 50 µM [12]: > 95%; half-life at 50 µM [13]: 0.0944 days
Cc1cccc(C)c1OCC(N)C(C)(C)C.Cl (centres undefined) | 11.4 µM | 91.4 µM | 27.6 µM | 7.4 µM | 2.42 | 1.182 | 22 µM | < 0.8 µM | Not Active | 2.5 µM | Not Active |  |  | 
COc1ccc(C(N)COc2c(C)cccc2C)cc1.Cl (centres undefined) |  |  |  | Not Active |  | 1.425 | 66 µM |  | 66 µM | 7.4 µM | Not Active | Not Active |  | Ratio EC50 [15]: 7
CCNC(COc1cccc(C)c1C)c1ccccc1.Cl (centres undefined) |  |  |  | Not Active |  |  | 22 µM |  | 133 µM |  |  | Not Active | inactive | Activity [4]: Not Active; fold change (FC) [16]: inactive
Cc1cccc(C)c1OCC(C)Nc1ccccc1.Cl (centres undefined) |  |  |  | Not Active |  |  |  |  | Not Active |  | Not Active | Not Active | inactive | Activity [18]: inactive
CCNC(C)COc1c(C)cccc1C.Cl (centres undefined) |  |  |  | 133 µM |  |  |  |  | Not Active |  |  | Not Active | inactive | EC50 [14, 25]: 21.5 µM; Activity [18]: inactive
CCCNC(COc1cccc(C)c1C)c1ccccc1.Cl (centres undefined) |  |  |  | Not Active |  |  | 133 µM |  | Not Active |  |  | Not Active | inactive | Activity [4]: Not Active; fold change (FC) [16]: inactive
COc1ccccc1OCC(C)N.Cl (centres undefined) |  |  |  | 133 µM |  |  |  |  | Not Active |  |  | Not Active | inactive | EC50 [14, 25]: 97.8 µM; fold change (FC) [16]: inactive; Activity [18]: inactive
Cc1cccc(C)c1OCC(N)c1ccc(C(F)(F)F)cc1.Cl (centres undefined) |  |  |  | Not Active |  | 1.48 | 66 µM | 1.4 µM | 66 µM | 22 µM | Not Active |  |  | Ratio EC50 [15]: 7
Cc1cccc(C)c1OCC(C)NC(=O)c1ccccc1.Cl (centres undefined) |  |  |  | Not Active |  | 1.45 | 133 µM | 133 µM | 66 µM | 66 µM | Not Active |  |  | Ratio EC50 [15]: 9
Cc1cccc(C)c1OCC(C)NCCc1ccccc1.Cl (centres undefined) |  |  |  | 22 µM |  | 1.706 | 7.4 µM |  | 133 µM | 2.5 µM |  | Not Active |  | EC50 [14, 25]: 2.5 µM; Ratio EC50 [15]: 28
Cc1ccccc1OCC(N)c1ccccc1.Cl (racemic) |  |  |  |  |  |  |  |  |  |  |  |  |  | half-life at 100 µM [24]: > 15 days; half-life at 100 µM [22]: > 30 days
CC(=O)NC(C)COc1c(C)cccc1C.Cl (centres undefined) |  |  |  | Not Active |  |  |  |  | Not Active |  | Not Active | Not Active | inactive | fold change (FC) [16]: inactive; Activity [18]: inactive
Cc1ccc(C(N)COc2c(C)cccc2C)cc1.Cl (centres undefined) |  |  |  | Not Active |  | 1.588 | 66 µM |  | 66 µM | 22 µM | Not Active | Not Active |  | Ratio EC50 [15]: 7
